Results on 2 compounds are retold here after PMC7339641 (Molecular imaging and biology, 2018).

One data set concerns HCC-1954 cells. Put plainly: Fluorescent microscopy of peptide binding, HCC-1954. Format: cell-based. As to conditions: fixed cells, peptide 250 nM, 1 h room temperature, neutravidin-AlexaFluor488. An outline of the steps: (§1)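 Cells fixed in 10 % formalin and dried onto slides overnight. Rehydrated in TBS, then blocked with 2 % BSA in TBS for 1 h. Biotinylated test peptide at 250 nM in 0.1 % TBST for 1 h at room temperature, then 3× washes with 0.1 % TBST. Neutravidin-AlexaFluor488 for 1 h at room temperature. Mounted in DAPI-containing medium and imaged on an inverted microscope.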

The subject of the next data set is MDA-MB-453 cells. Put plainly: Fluorescent microscopy of peptide binding, MDA-MB-453. Type of data set: cell-based, human. As to conditions: fixed cells, peptide 250 nM, 1 h room temperature, neutravidin-AlexaFluor488. An outline of the steps: as §1
In the next data set the test system is HER3. As to conditions: human, in vivo; cited from earlier work.

In the case of `CC(C)C[C@@H]1NC(=O)[C@@H](NC(=O)CNC(=O)CNC(=O)CNC(=O)CCCC[C@@H]2SC[C@@H]3NC(=O)N[C@@H]32)CSSC[C@@H](C(=O)O)NC(=O)[C@H](CO)NC(=O)[C@H](CCCNC(=N)N)NC(=O)[C@H](Cc2ccccc2)NC(=O)[C@H](CCCCN)NC(=O)[C@H]([C@@H](C)O)NC(=O)[C@@H]2CCCN2C1=O` [biotinylated-HER3P1], in the data set on HCC-1954 cells, the “binding by fluorescent microscopy, HCC-1954” value is “almost no visualization”. The “binding by fluorescent microscopy, MDA-MB-453” value in the data set on MDA-MB-453 cells is “high binding”. “^64Cu-labeled DOTA-conjugated patritumab: 64Cu-labeled DOTA conjugate of the anti-HER3 antibody patritumab”: the “specific accumulation measured by tumor-to-blood ratio” value in the data set on HER3 is “approximately 1”.
